Molecules are shown by their SMILES. Calls of active or inactive are those of the source. No cut-off for these calls is given here. A value given as a limit tells only on which side of the number the result lay.

Data set [1] has as its system CHO. Nature of the data set: Phototoxicity in transformed CHO cells after 24 hrs incubation in dark by WST1 assay. Type of data set: functional, cell-based. To be noted: Cricetulus griseus, light or radiation study. An outline of the steps: (§1)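 CHO cells (50,000/well, McCoy's 5A with 10% FCS) grown 24 h, then dosed with a concentration range in duplicate (DMSO under 0.5% final). Either kept dark or irradiated at once (4.5 J/cm²: 0.36 UVA plus 4.14 visible, 750 W m⁻²), then 24 h at 37 °C. After PBS washes, 20 min with WST1 and absorbance read at 450 nm. IC50 is the 50% drop versus control.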
For orientation: Formazan colour is commonly taken as a measure of viable cells.

Data set [2] has as its system CHO. In words: Phototoxicity in transformed CHO cells after 24 hrs of UV irradiation by WST1 assay. The conditions noted are these: Cricetulus griseus, light or radiation study. The format is functional, cell-based. The method, boiled down:
as §1

The nature of data set [3]: Phototoxicity in normal human keratinocytes after 24 hrs incubation in dark by WST1 assay. Type of data set: cell-based. To be noted: Keratinocyte, light or radiation study.
A short description of data set [4]: Phototoxicity in normal human keratinocytes after 24 hrs of UV irradiation by WST1 assay. The format is cell-based. The conditions noted are these: Keratinocyte, light or radiation study.
The subject of data set [5] is CHO-K1. Nature of the data set: Clastogenic activity in CHOK1 cells assessed as lowest drug concentration required to increase number of micronucleated cells after 3 hrs incubation in dark by micronucleus assay. Type of data set: functional. An outline of the steps: (§2)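 CHO-K1 cells (50,000, chamber slides) grown 24 h, then dosed with a concentration range in duplicate, either kept dark or irradiated at once (4.5 J/cm², 1 min, 320–800 nm, 750 W m⁻², samples held at 4 °C). Exposure 3 h at 37 °C, then 5 μg/mL cytochalasin B for 24 h. Methanol fixation, Giemsa staining, 2000 binucleated cells per concentration scored at doses giving under 50% toxicity. χ² test against control. MCC is the lowest concentration giving a significant increase.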

Data set [6] concerns CHO-K1. In words: Clastogenic activity in CHOK1 cells assessed as lowest drug concentration required to increase number of micronucleated cells after 3 hrs of UV irradiation by micronucleus assay. Type of data set: functional, Cricetulus griseus. The method, boiled down:
as §2

Data set [7] has as its system CHO. In words: Ratio of IC50 for transformed CHO cells incubated in dark to IC50 for transformed CHO cells incubated under UV irradiation. Type of data set: functional, Cricetulus griseus.
A short description of data set [8]: Ratio of IC50 for normal human keratinocytes incubated in dark to IC50 for normal human keratinocytes incubated under UV irradiation. The conditions noted are these: read-out: Ratio IC50. The format is cell-based, Keratinocyte.
Data set [9] has as its system CHO-K1. In words: Clastogenic activity in CHOK1 cells assessed as induction of chromosomal mutation and misaggregation at 15 uM incubated in dark for 3 hrs by micronucleus assay in presence of protective antioxidant mannitol treated 2 hrs before compound addition. The conditions noted are these: Cricetulus griseus. Type of data set: functional, cell-based. The method, boiled down: (§3)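 CHO-K1 cells (50,000, chamber slides, McCoy's 5A with 10% FCS) grown 24 h, then given 2 mM mannitol for 2 h at 37 °C. Then either dark treatment or irradiation at 4.5 J/cm² (UVA-visible 320–800 nm, 750 W m⁻²). Exposure 3 h at 37 °C, then 5 μg/mL cytochalasin B for 24 h. Giemsa staining; binucleated cells scored for micronuclei at 1000×.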

The subject of data set [10] is CHO-K1. Nature of the data set: Clastogenic activity in CHOK1 cells assessed as induction of chromosomal mutation and misaggregation at 0.15 uM after 3 hrs of 4.5 J/cm'2 UV irradiation by micronucleus assay in presence of protective antioxidant mannitol treated 2 hrs before compound addition. To be noted: Cricetulus griseus. Type of data set: functional, cell-based. The method, boiled down: as §3

On to `O=C(Nc1ccc2cc3ccc(NC(=O)c4ccc(F)cc4)cc3nc2c1)c1ccc(F)cc1`, for which the IC50 (in the data set on CHO [1]; in the data set with CHO [2]; in data set [3]; in [4]) was above 50 µM throughout. The outcome in the data set on CHO-K1 [5] (Cricetulus griseus) was inactive. Besides, in the data set with CHO-K1 [6], the Activity came to 1.81 µM.
As for `N#Cc1ccc(C(=O)Nc2ccc3cc4ccc(NC(=O)c5ccc(C#N)cc5)cc4nc3c2)cc1`, the IC50 with CHO [1] was above 50 µM; in the data set on CHO [2], 3.46 µM; in data set [3] it was above 50 µM; in data set [4], 33.5 µM. Further, in the data set on CHO-K1 [5] (Cricetulus griseus), the outcome was inactive. In the data set on CHO-K1 [6], the Activity is 0.06 µM.
As to `CCC(=O)Nc1ccc2cc3ccc(NC(=O)CC)cc3nc2c1`, the IC50 in the data set with CHO [1] was above 50 µM; with CHO [2], 2.9 µM; in data set [3], above 50 µM; in [4], 2.4 µM. Besides, the Activity in the data set with CHO-K1 [5] is 1.15 µM; in the data set on CHO-K1 [6], 0.03 µM.
As for `CC(C)(C)C(=O)Nc1ccc2cc3ccc(NC(=O)C(C)(C)C)cc3nc2c1`, the IC50 in the data set with CHO [1] was 0.11 µM; in the data set with CHO [2] it was 0.1 µM; in [3], 3.28 µM; in data set [4], 4.69 µM. The outcome in the data set with CHO-K1 [5] (Cricetulus griseus) and in the data set with CHO-K1 [6] (Cricetulus griseus) was inactive.
`O=C(Nc1ccc2cc3ccc(NC(=O)c4ccccc4)cc3nc2c1)c1ccccc1`: the IC50 in the data set on CHO [1] was 23.8 µM; in the data set with CHO [2], 0.26 µM; in data set [3], above 50 µM; in [4], 0.33 µM. The “Ratio IC50” value with CHO [7] is given as 90. Also, the selectivity ratio in data set [8] was determined as 100. In addition, the outcome with CHO-K1 [5] (Cricetulus griseus) and with CHO-K1 [6] (Cricetulus griseus) was inactive.
Regarding `O=C(Nc1ccc2cc3ccc(NC(=O)c4ccco4)cc3nc2c1)c1ccco1`, the IC50 came out at 2.5 µM with CHO [1], 16.4 µM with CHO [2], 34.1 µM in data set [3] and 19.3 µM in data set [4]. Also, the outcome in the data set with CHO-K1 [5] (Cricetulus griseus) and in the data set on CHO-K1 [6] (Cricetulus griseus) was inactive.
On to `CC(=O)Nc1ccc2cc3ccc(NC(C)=O)cc3nc2c1`, for which the IC50 in the data set on CHO [1] is above 50 µM; with CHO [2], 37.2 µM; in data set [3], above 50 µM; in [4] it was 41.2 µM. The Activity in the data set on CHO-K1 [5] amounted to 11.01 µM; with CHO-K1 [6], 0.24 µM.
Consider `Nc1ccc(C(=O)Nc2ccc3cc4ccc(NC(=O)c5ccc(N)cc5)cc4nc3c2)cc1`, for which the IC50 (in the data set with CHO [1]; in the data set on CHO [2]; in data set [3]; in data set [4]) was above 50 µM in each case. Besides, the result in the data set with CHO-K1 [5] (Cricetulus griseus) was inactive. In the data set with CHO-K1 [6], the Activity turned out to be 0.13 µM.
Regarding `Cc1ccc(C(=O)Nc2ccc3cc4ccc(NC(=O)c5ccc(C)cc5)cc4nc3c2)cc1`, the IC50 in the data set with CHO [1] was 43.1 µM; in the data set on CHO [2], 1.34 µM; in data set [3], above 50 µM; in data set [4], 4.04 µM. In addition, the Activity in the data set on CHO-K1 [5] was found to be 2.11 µM; in the data set with CHO-K1 [6], 0.02 µM.
For `O=C(Nc1ccc2cc3ccc(NC(=O)c4cc(C(F)(F)F)cc(C(F)(F)F)c4)cc3nc2c1)c1cc(C(F)(F)F)cc(C(F)(F)F)c1`, the IC50 (in the data set with CHO [1]; with CHO [2]; in [3]; in data set [4]) was above 50 µM in each case. In addition, the result in the data set with CHO-K1 [5] (Cricetulus griseus) and in the data set on CHO-K1 [6] (Cricetulus griseus) was inactive.
`O=C(Nc1ccc2cc3ccc(NC(=O)c4cccc5ccccc45)cc3nc2c1)c1cccc2ccccc12`: the IC50 in the data set on CHO [1] is 42.3 µM; in the data set with CHO [2], 0.32 µM; in data set [3], above 50 µM; in data set [4], 24.1 µM. The “Ratio IC50” value with CHO [7] was 130. Besides, the result with CHO-K1 [5] (Cricetulus griseus) was inactive. Besides, the Activity in the data set with CHO-K1 [6] worked out at 0.13 µM.
On to `Nc1ccc2cc3ccc(N)cc3nc2c1` [PROFLAVINE], for which the IC50 in the data set on CHO [1] was 1.1 µM; in the data set on CHO [2] it was 0.52 µM; in data set [3], above 50 µM; in data set [4], above 50 µM. Moreover, the Activity came out at 0.005 µM in the data set on CHO-K1 [5] and 0.004 µM in the data set with CHO-K1 [6].
For the compound `COC(=O)Nc1ccc2cc3ccc(NC(=O)OC)cc3nc2c1`, the IC50 in the data set with CHO [1] is 15.8 µM; in the data set on CHO [2] it was 3.8 µM; in data set [3] it was above 50 µM; in data set [4] it was 8.1 µM. Further, the Activity came out at 0.47 µM in the data set on CHO-K1 [5] and 0.21 µM in the data set with CHO-K1 [6].
Regarding `O=C(Nc1ccc2cc3ccc(NC(=O)c4ccc([N+](=O)[O-])cc4)cc3nc2c1)c1ccc([N+](=O)[O-])cc1`, the IC50 with CHO [1] was 40.2 µM; in the data set on CHO [2], above 50 µM; in data set [3], above 50 µM; in data set [4] it was above 50 µM. Further, the result with CHO-K1 [5] (Cricetulus griseus) and with CHO-K1 [6] (Cricetulus griseus) was inactive.
For `COc1ccc(C(=O)Nc2ccc3cc4ccc(NC(=O)c5ccc(OC)cc5)cc4nc3c2)cc1`, the IC50 is 45.2 µM in the data set with CHO [1], 43.4 µM in the data set on CHO [2], above 50 µM in data set [3] and above 50 µM in data set [4]. Besides, the result in the data set with CHO-K1 [5] (Cricetulus griseus) and with CHO-K1 [6] (Cricetulus griseus) was inactive.
`O=C(Nc1ccc2cc3ccc(NC(=O)c4ccc(Cl)cc4)cc3nc2c1)c1ccc(Cl)cc1`: the IC50 is above 50 µM in the data set on CHO [1], 0.94 µM in the data set with CHO [2], above 50 µM in data set [3] and 5.4 µM in data set [4]. Also, the Activity in the data set with CHO-K1 [5] amounted to 2.38 µM; with CHO-K1 [6], 0.12 µM.
Regarding `CCCC(=O)Nc1ccc2cc3ccc(NC(=O)CCC)cc3nc2c1`, the IC50 in the data set on CHO [1] was 38.9 µM; with CHO [2], 1.34 µM; in data set [3], above 50 µM; in [4], 0.57 µM. Also, the selectivity ratio in data set [8] was determined as 100. Moreover, the Activity in the data set on CHO-K1 [5] was 1.01 µM; with CHO-K1 [6], 0.007 µM. Further, the outcome with CHO-K1 [9] and with CHO-K1 [10] was Active.
Consider `CC(C)(C)OC(=O)Nc1ccc2cc3ccc(NC(=O)OC(C)(C)C)cc3nc2c1`, for which the IC50 was 6.1 µM in the data set on CHO [1], 0.12 µM in the data set on CHO [2], above 50 µM in data set [3] and 0.14 µM in [4]. The selectivity ratio in [8] is 100. Also, the result in the data set with CHO-K1 [5] (Cricetulus griseus) and in the data set with CHO-K1 [6] (Cricetulus griseus) was inactive.
With `O=C(Nc1ccc2cc3ccc(NC(=O)c4ccc(Cl)c(Cl)c4)cc3nc2c1)c1ccc(Cl)c(Cl)c1`, the IC50 (in the data set with CHO [1]; in the data set with CHO [2]; in data set [3]; in data set [4]) was above 50 µM in each case. The outcome in the data set on CHO-K1 [5] (Cricetulus griseus) and in the data set on CHO-K1 [6] (Cricetulus griseus) was inactive.

By IC50 is commonly meant the midpoint of a concentration-inhibition curve. A higher IC50 goes with weaker potency.
